From ChEMBL document CHEMBL1240424, “Design and synthesis of potent inhibitors of beta-ketoacyl-acyl carrier protein synthase III (FabH) as potential antibacterial agents” (Eur J Med Chem, 2010)

Tested on: not listed separately
Assay: Inhibition of Escherichia coli N-terminal His-tagged FabH expressed in Escherichia coli BL21(DE3) after 25 mins
Summary of the method: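 His-tagged E. coli FabH was Ni-NTA purified. Reaction: 1 nM FabH, 2.5 μM holo-ACP, 20 mM sodium phosphate pH 7.0, 0.5 mM DTT, 0.25 mM MgCl₂. Started with 25 μM acetyl-CoA plus [³H]acetyl-CoA and run 25 min. Stopped with cold 50% TCA, pellet washed and dissolved in NaOH, ³H counted by scintillation. Inhibitors added from DMSO, final ≤2% DMSO, to give IC50.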

For Oc1ccc(F)cc1/C=N/C1CCCC1, which IC50 is on record?
Its IC50 is 18.4 µM.

Which IC50 does the source give for Oc1ccc(F)cc1/C=N/C1CCCCC1 here?
Its IC50 is 7.4 µM.

With Oc1ccc(F)cc1/C=N/CC1CCCCC1 as the compound, how does the IC50 read?
The IC50 was 6.8 µM.

For Oc1ccc(F)cc1/C=N/CCN1CCNCC1, which IC50 is on record?
The IC50 was 48.5 µM.

Which IC50 does the source give for Oc1ccc(CC/N=C/c2cc(F)ccc2O)cc1 here?
Its IC50 is 2.7 µM.

With Oc1ccc(F)cc1/C=N/c1ccc(F)cc1 as the compound, how does the IC50 read?
The IC50 was 28.6 µM.

Which IC50 does the source give for Oc1ccc(F)cc1/C=N/c1ccc(Cl)cc1 here?
The IC50 was 42.5 µM.

With Oc1ccc(F)cc1/C=N/c1ccccc1F as the compound, how does the IC50 read?
The IC50 was 8.6 µM.

With Oc1ccc(F)cc1/C=N/c1ccccc1Cl as the compound, how does the IC50 read?
Its IC50 is 11.7 µM.

Tested on: Escherichia coli
Assay: Antibacterial activity against Escherichia coli after 24 hrs by MTT assay
Type: functional
Summary of the method: (§1)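 Broth microdilution in Mueller–Hinton medium. Compounds from a 100 μg/mL DMSO stock were serially diluted, and inoculum was about 10⁵ cfu/mL. Plates were incubated 24 h at 37 °C and MIC was read visually. MTT (2 mg/mL in PBS pH 7.4) was then added for 4–5 h at room temperature, dye extracted with acidified isopropanol for 12 h, and OD read at 550 nm.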

With Oc1ccc(F)cc1/C=N/C1CCCC1 as the compound, how does the Activity read?
Its Activity is 12.5 µg/mL.

With Oc1ccc(F)cc1/C=N/C1CCCCC1 as the compound, how does the Activity read?
Its Activity is 6.25 µg/mL.

With Oc1ccc(F)cc1/C=N/CC1CCCCC1 as the compound, how does the Activity read?
Its Activity is 6.25 µg/mL.

With Oc1ccc(F)cc1/C=N/CCN1CCOCC1 as the compound, how does the Activity read?
The Activity was 25 µg/mL.

With Oc1ccc(F)cc1/C=N/CCCN1CCOCC1 as the compound, how does the Activity read?
Its Activity is >100 µg/mL.

For Oc1ccc(F)cc1/C=N/CCN1CCNCC1, which Activity is on record?
The Activity was 12.5 µg/mL.

With CN(C)CCC/N=C/c1cc(F)ccc1O as the compound, how does the Activity read?
Its Activity is >100 µg/mL.

For CCN(CC)CCC/N=C/c1cc(F)ccc1O, which Activity is on record?
Its Activity is >100 µg/mL.

For Oc1ccc(CC/N=C/c2cc(F)ccc2O)cc1, which Activity is on record?
Its Activity is 1.56 µg/mL.

For Cc1ccc(/N=C/c2cc(F)ccc2O)cc1, which Activity is on record?
Its Activity is 50 µg/mL.

Which Activity does the source give for CC(C)c1ccc(/N=C/c2cc(F)ccc2O)cc1 here?
Its Activity is >100 µg/mL.

Which Activity does the source give for Oc1ccc(F)cc1/C=N/c1ccc(F)cc1 here?
The Activity was 12.5 µg/mL.

With Oc1ccc(F)cc1/C=N/c1ccc(Cl)cc1 as the compound, how does the Activity read?
The Activity was 12.5 µg/mL.

For Oc1ccc(F)cc1/C=N/c1ccc(Br)cc1, which Activity is on record?
The Activity was 25 µg/mL.

With Oc1ccc(/N=C/c2cc(F)ccc2O)cc1 as the compound, how does the Activity read?
The Activity was >100 µg/mL.

Which Activity does the source give for O=[N+]([O-])c1ccc(/N=C/c2cc(F)ccc2O)cc1 here?
The Activity was >100 µg/mL.

For Oc1ccc(F)cc1/C=N/c1ccccc1F, which Activity is on record?
The Activity was 6.25 µg/mL.

Which Activity does the source give for Oc1ccc(F)cc1/C=N/c1ccccc1Cl here?
Its Activity is 6.25 µg/mL.

With Oc1ccc(F)cc1/C=N/c1ccccn1 as the compound, how does the Activity read?
Its Activity is 50 µg/mL.

For Oc1ccc(F)cc1/C=N/C1CCN(Cc2ccccc2)CC1, which Activity is on record?
The Activity was >100 µg/mL.

Which Activity does the source give for NC[C@H]1O[C@H](O[C@H]2[C@H](O)[C@@H](O[C@H]3O[C@H](CO)[C@@H](O)[C@H](N)[C@H]3O)[C@H](N)C[C@@H]2N)[C@H](O)[C@@H](O)[C@@H]1O [KANAMYCIN] here?
The Activity was 3.13 µg/mL.

Tested on: Staphylococcus aureus
Assay: Antibacterial activity against Staphylococcus aureus after 24 hrs by MTT assay
Type: functional
Summary of the method: as §1

For Oc1ccc(F)cc1/C=N/C1CCCC1, which Activity is on record?
The Activity was 25 µg/mL.

Which Activity does the source give for Oc1ccc(F)cc1/C=N/C1CCCCC1 here?
Its Activity is 12.5 µg/mL.

With Oc1ccc(F)cc1/C=N/CC1CCCCC1 as the compound, how does the Activity read?
Its Activity is 25 µg/mL.

Which Activity does the source give for Oc1ccc(F)cc1/C=N/CCN1CCOCC1 here?
Its Activity is 50 µg/mL.

Which Activity does the source give for Oc1ccc(F)cc1/C=N/CCCN1CCOCC1 here?
The Activity was >100 µg/mL.

With Oc1ccc(F)cc1/C=N/CCN1CCNCC1 as the compound, how does the Activity read?
Its Activity is 25 µg/mL.

For CN(C)CCC/N=C/c1cc(F)ccc1O, which Activity is on record?
Its Activity is >100 µg/mL.

Which Activity does the source give for CCN(CC)CCC/N=C/c1cc(F)ccc1O here?
The Activity was >100 µg/mL.

With Oc1ccc(CC/N=C/c2cc(F)ccc2O)cc1 as the compound, how does the Activity read?
Its Activity is 1.56 µg/mL.

With Cc1ccc(/N=C/c2cc(F)ccc2O)cc1 as the compound, how does the Activity read?
Its Activity is 100 µg/mL.

Which Activity does the source give for CC(C)c1ccc(/N=C/c2cc(F)ccc2O)cc1 here?
Its Activity is >100 µg/mL.

For Oc1ccc(F)cc1/C=N/c1ccc(F)cc1, which Activity is on record?
Its Activity is 12.5 µg/mL.

Which Activity does the source give for Oc1ccc(F)cc1/C=N/c1ccc(Cl)cc1 here?
The Activity was 25 µg/mL.

For Oc1ccc(F)cc1/C=N/c1ccc(Br)cc1, which Activity is on record?
Its Activity is 50 µg/mL.

Which Activity does the source give for Oc1ccc(/N=C/c2cc(F)ccc2O)cc1 here?
The Activity was >100 µg/mL.

With O=[N+]([O-])c1ccc(/N=C/c2cc(F)ccc2O)cc1 as the compound, how does the Activity read?
The Activity was >100 µg/mL.

For Oc1ccc(F)cc1/C=N/c1ccccc1F, which Activity is on record?
The Activity was 6.25 µg/mL.

For Oc1ccc(F)cc1/C=N/c1ccccc1Cl, which Activity is on record?
Its Activity is 12.5 µg/mL.

Which Activity does the source give for Oc1ccc(F)cc1/C=N/c1ccccn1 here?
Its Activity is 100 µg/mL.

Which Activity does the source give for Oc1ccc(F)cc1/C=N/C1CCN(Cc2ccccc2)CC1 here?
Its Activity is >100 µg/mL.

With NC[C@H]1O[C@H](O[C@H]2[C@H](O)[C@@H](O[C@H]3O[C@H](CO)[C@@H](O)[C@H](N)[C@H]3O)[C@H](N)C[C@@H]2N)[C@H](O)[C@@H](O)[C@@H]1O [KANAMYCIN] as the compound, how does the Activity read?
The Activity was 1.56 µg/mL.

Tested on: Pseudomonas fluorescens
Assay: Antibacterial activity against Pseudomonas fluorescens after 24 hrs by MTT assay
Type: functional
Summary of the method: as §1

With Oc1ccc(F)cc1/C=N/C1CCCC1 as the compound, how does the Activity read?
Its Activity is 12.5 µg/mL.

Which Activity does the source give for Oc1ccc(F)cc1/C=N/C1CCCCC1 here?
Its Activity is 12.5 µg/mL.

With Oc1ccc(F)cc1/C=N/CC1CCCCC1 as the compound, how does the Activity read?
The Activity was 6.25 µg/mL.

For Oc1ccc(F)cc1/C=N/CCN1CCOCC1, which Activity is on record?
Its Activity is 25 µg/mL.

With Oc1ccc(F)cc1/C=N/CCCN1CCOCC1 as the compound, how does the Activity read?
Its Activity is >100 µg/mL.

Which Activity does the source give for Oc1ccc(F)cc1/C=N/CCN1CCNCC1 here?
The Activity was 25 µg/mL.

For CN(C)CCC/N=C/c1cc(F)ccc1O, which Activity is on record?
Its Activity is >100 µg/mL.

For CCN(CC)CCC/N=C/c1cc(F)ccc1O, which Activity is on record?
Its Activity is >100 µg/mL.

For Oc1ccc(CC/N=C/c2cc(F)ccc2O)cc1, which Activity is on record?
Its Activity is 3.13 µg/mL.

With Cc1ccc(/N=C/c2cc(F)ccc2O)cc1 as the compound, how does the Activity read?
The Activity was 50 µg/mL.

For CC(C)c1ccc(/N=C/c2cc(F)ccc2O)cc1, which Activity is on record?
The Activity was 100 µg/mL.

For Oc1ccc(F)cc1/C=N/c1ccc(F)cc1, which Activity is on record?
Its Activity is 12.5 µg/mL.

For Oc1ccc(F)cc1/C=N/c1ccc(Cl)cc1, which Activity is on record?
The Activity was 25 µg/mL.

With Oc1ccc(F)cc1/C=N/c1ccc(Br)cc1 as the compound, how does the Activity read?
The Activity was 25 µg/mL.

Which Activity does the source give for Oc1ccc(/N=C/c2cc(F)ccc2O)cc1 here?
The Activity was >100 µg/mL.

With O=[N+]([O-])c1ccc(/N=C/c2cc(F)ccc2O)cc1 as the compound, how does the Activity read?
The Activity was >100 µg/mL.

For Oc1ccc(F)cc1/C=N/c1ccccc1F, which Activity is on record?
The Activity was 6.25 µg/mL.

For Oc1ccc(F)cc1/C=N/c1ccccc1Cl, which Activity is on record?
Its Activity is 12.5 µg/mL.

For Oc1ccc(F)cc1/C=N/c1ccccn1, which Activity is on record?
The Activity was 100 µg/mL.

Which Activity does the source give for Oc1ccc(F)cc1/C=N/C1CCN(Cc2ccccc2)CC1 here?
The Activity was >100 µg/mL.

For NC[C@H]1O[C@H](O[C@H]2[C@H](O)[C@@H](O[C@H]3O[C@H](CO)[C@@H](O)[C@H](N)[C@H]3O)[C@H](N)C[C@@H]2N)[C@H](O)[C@@H](O)[C@@H]1O [KANAMYCIN], which Activity is on record?
The Activity was 3.13 µg/mL.

Tested on: Bacillus subtilis
Assay: Antibacterial activity against Bacillus subtilis after 24 hrs by MTT assay
Type: functional
Summary of the method: as §1

Which Activity does the source give for Oc1ccc(F)cc1/C=N/C1CCCC1 here?
The Activity was 25 µg/mL.

Which Activity does the source give for Oc1ccc(F)cc1/C=N/C1CCCCC1 here?
The Activity was 25 µg/mL.

Which Activity does the source give for Oc1ccc(F)cc1/C=N/CC1CCCCC1 here?
The Activity was 12.5 µg/mL.

With Oc1ccc(F)cc1/C=N/CCN1CCOCC1 as the compound, how does the Activity read?
Its Activity is 50 µg/mL.

Which Activity does the source give for Oc1ccc(F)cc1/C=N/CCCN1CCOCC1 here?
The Activity was >100 µg/mL.

For Oc1ccc(F)cc1/C=N/CCN1CCNCC1, which Activity is on record?
The Activity was 50 µg/mL.

With CN(C)CCC/N=C/c1cc(F)ccc1O as the compound, how does the Activity read?
Its Activity is >100 µg/mL.

Which Activity does the source give for CCN(CC)CCC/N=C/c1cc(F)ccc1O here?
Its Activity is >100 µg/mL.

With Oc1ccc(CC/N=C/c2cc(F)ccc2O)cc1 as the compound, how does the Activity read?
Its Activity is 6.25 µg/mL.

With Cc1ccc(/N=C/c2cc(F)ccc2O)cc1 as the compound, how does the Activity read?
Its Activity is >100 µg/mL.

With CC(C)c1ccc(/N=C/c2cc(F)ccc2O)cc1 as the compound, how does the Activity read?
Its Activity is >100 µg/mL.

For Oc1ccc(F)cc1/C=N/c1ccc(F)cc1, which Activity is on record?
The Activity was 25 µg/mL.

For Oc1ccc(F)cc1/C=N/c1ccc(Cl)cc1, which Activity is on record?
The Activity was 50 µg/mL.

For Oc1ccc(F)cc1/C=N/c1ccc(Br)cc1, which Activity is on record?
The Activity was 50 µg/mL.

For Oc1ccc(/N=C/c2cc(F)ccc2O)cc1, which Activity is on record?
The Activity was >100 µg/mL.

With O=[N+]([O-])c1ccc(/N=C/c2cc(F)ccc2O)cc1 as the compound, how does the Activity read?
Its Activity is >100 µg/mL.

Which Activity does the source give for Oc1ccc(F)cc1/C=N/c1ccccc1F here?
Its Activity is 12.5 µg/mL.

With Oc1ccc(F)cc1/C=N/c1ccccc1Cl as the compound, how does the Activity read?
Its Activity is 12.5 µg/mL.

Which Activity does the source give for Oc1ccc(F)cc1/C=N/c1ccccn1 here?
The Activity was >100 µg/mL.

For Oc1ccc(F)cc1/C=N/C1CCN(Cc2ccccc2)CC1, which Activity is on record?
Its Activity is >100 µg/mL.

Which Activity does the source give for NC[C@H]1O[C@H](O[C@H]2[C@H](O)[C@@H](O[C@H]3O[C@H](CO)[C@@H](O)[C@H](N)[C@H]3O)[C@H](N)C[C@@H]2N)[C@H](O)[C@@H](O)[C@@H]1O [KANAMYCIN] here?
Its Activity is 1.56 µg/mL.
